For one data set, the species on record is Rattus norvegicus. Put plainly: Concentration required for 50% inhibition of GABA uptake in rat brain. The format is functional. In outline:
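Rat corpus striatum synaptosomes from a 0.32 M sucrose homogenate: 1000g spin, then 20000g pellet, both at 4 °C. Synaptosomes (1 mg protein) incubated 2 min at 37 °C in pH 7.4 Krebs-Ringer phosphate with 0.15 M NaCl, [3H]GABA (25–40 Ci/mmol) and test compound up to 10⁻⁴ M. Stopped by dilution with NaCl-free medium, centrifuged; pellet radioactivity counted. IC50 derived from the concentration range.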

Data set [1] in a line: I/U is the ratio of zwitterionic (I) to that of unionized […]. The class given is ADME. In outline: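 Ratio of zwitterionic (I) to un-ionized (U) species calculated by the Wegscheider method.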
The nature of data set [2]: Dissociation constant was measured by potentiometric titrations. The class given is physicochemical. Summed up:
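pKa determined by potentiometric titration; values are means of at least two determinations.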

Data set [3] is described as follows: Partition coefficient (logP). The format is physicochemical. The note with it: octanol/water. Summed up:
(§1)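 Conventional shake-flask partitioning at room temperature, 1-octanol or cyclohexane against 0.15 M phosphate buffer pH 7.4. Compound in the aqueous phase quantified spectrophotometrically. Means of at least two determinations.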

A short description of data set [4]: Partition coefficient (logP) (cyclohexane). The class given is physicochemical. The conditions noted are these: cyclohexane/phosphate buffer pH 7.4. Summed up:
as §1

Data set [5] in a line: Delta logPoct-cyc. The format is ADME. The conditions noted are these: octanol/water. Summed up: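 ΔP taken as log Poct minus log Pcyc. Both come from shake-flask partitioning at room temperature against 0.15 M phosphate buffer pH 7.4, with the aqueous phase read spectrophotometrically.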
Data set [6] in a line: Dissociation constant was measured as pKa1 by potentiometric titrations.
Data set [7] in a line: Concentration required for 50% inhibition of GABA uptake in rat brain.

In the data set filed under Rattus norvegicus, `O=C(O)C1=CCC(CCc2ccccc2)NC1` (configuration not stated) displayed an IC50 of 100 µM.

In the data set listed under Rattus norvegicus, `CCOC(=O)C1=CCC(CC)NC1` (configuration not stated) had an IC50 of over 100 µM.

In turn, `CC1CC=C(C(=O)O)CN1` (configuration not stated) yielded an IC50 in the data set listed under Rattus norvegicus of 40 µM.

Regarding `CN1CC(C(=O)O)=CCC1CCCCc1ccccc1` (configuration not stated), the IC50 in the data set listed under Rattus norvegicus was over 100 µM.

As to `CCC1CC=C(C(=O)O)CN1` (configuration not stated), the IC50 in the data set filed under Rattus norvegicus was over 100 µM.

For `Cl.O=C(O)C1=CCC(CCC(c2ccccc2)c2ccccc2)NC1` (configuration not stated), the Ratio in data set [1] is 7000. This compound came in with a pKa2 in data set [2] of 9.25. Further, the logP in data set [3] is 0.71; in data set [4], -2. In addition, in the data set listed under Rattus norvegicus, half-maximal inhibition (IC50) was put at 0.1 µM. Moreover, the “delta logP” value in data set [5] was 2.71. For the same compound, the pKa in data set [6] came out at 3.79.

Consider `CCCC1CC=C(C(=O)O)CN1` (configuration not stated), for which, in the data set filed under Rattus norvegicus, the IC50 is over 100 µM.

As for `O=C(O)C1=CCC(CCCCc2ccccc2)NC1` (configuration not stated), the IC50 in the data set listed under Rattus norvegicus was over 100 µM.

`CCOC(=O)C1=CCC(CCC(c2ccccc2)c2ccccc2)NC1` (configuration not stated): it took 37 µM to reach half-maximal inhibition in the data set listed under Rattus norvegicus (IC50).

As to `CCCC1CC=C(C(=O)OCC)CN1` (configuration not stated), in the data set filed under Rattus norvegicus, the IC50 was over 100 µM.

For the compound `O=C(O)C1CCCN(CCC=C(c2ccccc2)c2ccccc2)C1` (configuration not stated), in data set [1], the Ratio turned out to be 6000. This compound also registered a pKa2 in data set [2] of 9.23. Further, the results for the logP in data set [3] and in data set [4] were 0.99 and -0.43, respectively. For the same compound, in data set [5], the “delta logP” value turned out to be 1.43. Besides, in data set [7], the pKa is 3.57.

For orientation: IC50 means the concentration that gives 50% inhibition. By logP is commonly meant the decadic logarithm of the partition coefficient of the neutral form, usually between octanol and water.

The values are drawn from ChEMBL document CHEMBL1125186, “GABA-uptake inhibitors: construction of a general pharmacophore model and successful prediction of a new representative” (J Med Chem, 1991).
